Experimental data from ChEMBL document CHEMBL4680178, “Design, synthesis and biological evaluation of new ganglioside GM3 analogues as potential agents for cancer therapy” (Eur J Med Chem, 2020).
Calls of active or inactive are those of the source. The calls are words filed in the database; no cut-off is given here.

What was measured:
Assay type in all cases: functional, cell-based
B16 = assay: Antimigratory activity against mouse B16 cells assessed as inhibition of cell migration at 6.25 to 25 uM measured after 24 hrs by scratch wound healing assay; conditions: dose 6.25-25 µM
Method in brief: (§1)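 Near-confluent monolayers (1.5×10^5 cells per well, RPMI-1640 + 10% FBS) scratched with a pipette tip, washed twice with serum-free RPMI-1640, then exposed to compound in fresh FBS-containing medium (DMSO solvent control) for 24 h. Wounds photographed by inverted microscopy; migration expressed as wound width at 24 h / wound width at 0 h (%). Triplicate.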

HCT-116 = assay: Antiproliferative activity against human HCT-116 cells assessed as inhibition of cell growth after 48 hrs by MTT assay; conditions: HCT-116, 48 h
Method in brief: (§2)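 Cells grown in RPMI-1640 with 10% heat-inactivated FBS at 37 °C, 5% CO2, seeded at 8×10^3/well, treated 48 h with compound at 20, 200, 400, 1000 μM or DMSO vehicle. MTT (5 mg/mL solution) added for 4 h at 37 °C; absorbance read at 570 nm. IC50 from three independent experiments, mean ± SD.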

K562 = assay: Antiproliferative activity against human K562 cells assessed as inhibition of cell growth after 48 hrs by MTT assay; conditions: K562, 48 h; method in brief: as §2
B16-F10 = assay: Antimigratory activity against mouse B16-F10 cells assessed as inhibition of cell migration at 6.25 to 25 uM measured after 24 hrs by scratch wound healing assay; conditions: dose 6.25-25 µM; method in brief: as §1

IC50 (HCT-116) [µM]	IC50 (K562) [µM]	SMILES	inhibition (B16)	inhibition (B16-F10)
150	149	CCCCCCCCCCCCC/C=C/[C@@H](O)[C@@H](N)CO[C@@H]1O[C@H](CO)[C@@H](O[C@@H]2O[C@H](CO[C@]3(C(=O)O)C[C@H](O)[C@@H](NC(C)=O)[C@H]([C@H](O)[C@H](O)CO)O3)[C@H](O)[C@H](O)[C@H]2O)[C@H](O)[C@H]1O	Active	Active
201	201	CCCCCCCCCCCCC/C=C/[C@@H](O)[C@H](CO[C@@H]1O[C@H](CO)[C@@H](O[C@@H]2O[C@H](CO[C@]3(C(=O)O)C[C@H](O)[C@@H](NC(C)=O)[C@H]([C@H](O)[C@H](O)CO)O3)[C@H](O)[C@H](O)[C@H]2O)[C@H](O)[C@H]1O)NC(=O)CCCCCCCCCCCCCCCCC	Active	Active
